Source: PubChem BioAssay
Mdm2 MdmX PPI: disrupts the human Mdm2-MdmX interaction. SaOS-2 split-luciferase Mdm2/MdmX complementation, luminescence. inhibition, % at 8 µM. O15151+Q00987. actives 3% (n = 330,000). AID 485346;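 active = inhibition of at least 50% at 8 µM in the primary screen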
Target sequence (O15151 whole entry, looked up): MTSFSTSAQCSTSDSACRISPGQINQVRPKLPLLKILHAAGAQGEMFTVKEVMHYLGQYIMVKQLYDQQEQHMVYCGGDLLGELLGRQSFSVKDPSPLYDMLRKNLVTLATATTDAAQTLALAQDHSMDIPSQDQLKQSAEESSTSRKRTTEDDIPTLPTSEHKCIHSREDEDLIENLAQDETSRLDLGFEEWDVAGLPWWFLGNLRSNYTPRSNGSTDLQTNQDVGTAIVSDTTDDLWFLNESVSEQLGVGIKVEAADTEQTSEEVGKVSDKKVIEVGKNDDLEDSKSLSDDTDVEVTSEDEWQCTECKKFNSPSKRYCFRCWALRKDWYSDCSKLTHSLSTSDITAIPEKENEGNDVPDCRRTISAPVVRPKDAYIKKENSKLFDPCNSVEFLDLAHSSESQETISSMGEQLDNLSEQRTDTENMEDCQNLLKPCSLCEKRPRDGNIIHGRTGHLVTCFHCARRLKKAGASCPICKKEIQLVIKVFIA
Target sequence (Q00987 whole entry, looked up): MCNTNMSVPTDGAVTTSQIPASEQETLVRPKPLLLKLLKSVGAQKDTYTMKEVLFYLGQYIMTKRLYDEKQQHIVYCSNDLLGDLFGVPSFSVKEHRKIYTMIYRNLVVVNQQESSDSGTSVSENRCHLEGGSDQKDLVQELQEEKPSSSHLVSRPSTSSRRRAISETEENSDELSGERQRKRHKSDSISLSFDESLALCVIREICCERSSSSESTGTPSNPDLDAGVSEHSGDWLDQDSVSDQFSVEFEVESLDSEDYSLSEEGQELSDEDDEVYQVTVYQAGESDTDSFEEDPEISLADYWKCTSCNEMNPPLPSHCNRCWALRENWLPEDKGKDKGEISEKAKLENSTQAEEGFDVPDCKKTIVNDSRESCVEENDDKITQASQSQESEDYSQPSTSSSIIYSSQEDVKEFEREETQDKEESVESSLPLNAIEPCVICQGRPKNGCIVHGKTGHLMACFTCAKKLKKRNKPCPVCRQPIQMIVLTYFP
NALP3 yeast inh: NALP3 inhibition in yeast | Yeast reconstituted NLRP3/ASC/caspase-1, beta-gal luminescence, 24 h | inhibition, % at 10 µM | actives 0.39% (n = 330,000);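 active = inhibition of 50% or more; inactive = inhibition below 50%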;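 also: plate controls were induced DMSO wells for no effect and uninduced yeast grown without galactose for full effect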
Beta apoptosis: blocks beta cell apoptosis | actives 0.8% (n = 300,000) | protection from apoptosis, % (test concentration not listed) | INS-1E cytokine-induced death, ATP luminescence, 48 h; percent of positive-control rescue, neutral wells zero;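 active = Every replicate reaches about 75%, or at least half do and their mean reaches it too, limit read from the data; inconclusive = At least half of replicates reach the limit but their mean does not; inactive = Under half of replicates reach the limit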;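 also: 0% = cytokine-treated negative control wells and 100% = positive control rescue; higher means more ATP so stronger rescue from cytokine killing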
Calb FLC: affects C. albicans growth with fluconazole. C. albicans CaCi-2 (fluconazole-resistant clinical isolate) + fluconazole, Alamar Blue growth, 48 h. growth inhibition, % (no concentration beside the values). actives 0.57% (n = 300,000);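 active = growth inhibition above about 58% in most replicates, limit read from the data, passing the limit was not always enough; inconclusive = exactly half the replicates above a set limit; inactive = most replicates below a set limit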;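 also: all wells also contain fluconazole at 8 µg/ml as a sub-toxic cotreatment; 0% = median of DMSO wells and 100% = median of geldanamycin control wells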
CSC inhib: blocks cancer stem cells | cancer stem cell-like cells viability, luminescence | inhibition, % at 7.5 µM | actives 1.1% (n = 300,000) | AID 2717; in the data active = inhibition above about 75%; inconclusive = no clear call, values can overlap the other calls; tested in HMLE shEcad cells
T cruzi inh: blocks replication of Trypanosoma cruzi | actives 1.4% (n = 300,000) | inhibition, % (test concentration not listed) | T. cruzi beta-gal in NIH3T3, luminescence, 90 h | AID 1885;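 active = mean inhibition across valid replicates above about 55%, limit read from the data; inconclusive = mean below that limit but half or more replicates reach it; inactive = mean below it, under half of replicates reach it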;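 also: signal also drops with host cell toxicity which is not excluded here; 0% = plate median of DMSO wells and 100% = zero luminescence signal; higher percent means less beta-gal luminescence so fewer parasites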
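Test system: β-gal T. cruzi (Tulahuen C4) inside NIH/3T3 cells / Quantity: 5,000 cells/well / Measured by: luminescence from GalScreen with 0.05% NP40, read after 60 min / Medium: DMEM plus 2% FBS / Measure: parasite load inhibition, % / Reagent: Tulahuen C4 trypomastigotes, 5000/well / Schedule: co-culture of at least 90 h after 3 h attachment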
* hit, by the source's call; ? = inconclusive; / = no result shown. This is a sample that favours compounds with a hit; in the whole collection about 5.3% have one here.

SMILES | Mdm2 MdmX PPI | NALP3 yeast inh | Beta apoptosis | Calb FLC | CSC inhib | T cruzi inh
COc1ccc(-n2nc([N+](=O)[O-])c(=NCc3ccc4c(c3)OCO4)n2O)cc1 | -85 | 32 | 3 | 2 | -6 | 49
CCC(=O)NC(c1cc(Cl)c2ccccc2c1O)C(C)C (stereo not given) | -2 | 11 | -12 | / | 12 | /
O=C(Nc1cccc(NC(=O)c2cccc([N+](=O)[O-])c2)n1)c1cccc([N+](=O)[O-])c1 | 22 | 6 | 7 | 10 | 0 | 37
O=C(Cn1ncc2c1-c1ccccc1OC2)Nc1nc2ccccc2s1 | 0 | 11 | -1 | -9 | -6 | -4
COCCOC(=O)C1=C(C)NC(C)=C(C(=O)OC(C)C)C1c1cccc([N+](=O)[O-])c1 (stereo not given) | -13 | 11 | -3 | 6 | 6 | 62*
CCOC(=O)N1CCN(c2ccc(C(=O)c3cccc(F)c3)cc2)CC1 | -29 | 29 | -2 | 4 | 76* | -1
O=C(c1ccc(Cl)cc1)C1CCCN(Cc2cnn(-c3ccccc3)c2)C1 (stereo not given) | 3 | 46 | -1 | -1 | 5 | 61*
CCOC(=O)C1(Cc2cccc(OC)c2)CCCN(Cc2ccc(NC(C)=O)cc2)C1 (stereo not given) | 5 | 3 | 1 | -9 | 31 | 1
Cc1n[nH]c(=S)n(NC(=O)CC(=O)Nn2c(=S)[nH]nc(C)c2=O)c1=O | 4 | -22 | 2 | 93* | -3 | 8
CC1=NN(c2ccccc2)C(=O)/C1=C/c1c(O)n(-c2ccc(F)cc2)[nH]c1=O | -9 | 14 | 3 | 1 | 87* | -21
N#CCCN(C(=O)CN1c2cccc3cccc(c23)S1(=O)=O)c1ccccc1 | 10 | -7 | 1 | / | -7 | /
N=C1/C(=C\c2ccc(SCc3ccccc3)o2)C(=O)N=C2SC=NN12 | 24 | 33 | 5 | 78* | 5 | -3
C[C@@H]1CC=C[C@H]2[C@H]1C(=O)N(Cc1ccccc1)[C@H]2c1ccc(Br)cc1F | 39 | 1 | -3 | -11 | 31 | 18
COc1ccc(CC(=O)Nc2nc(-c3ccncc3)cs2)cc1 | -5 | -8 | -9 | 2 | -43 | 67*
Cc1ccc(/C=C2\SC(=S)N(c3cccnc3)C2=O)o1 | -13 | 13 | -6 | -1 | 17 | 62*
C[C@@H](CN1C2=NC[C@H](Cc3ccc(O)cc3)N2C[C@H]1Cc1ccc(O)cc1)NC(=O)CCC1CCCCC1 | 24 | 9 | 2 | 16 | -13 | -7
COc1cc(NC(=S)NCCC(c2ccccc2)c2ccccc2)cc(OC)c1 | 13 | 21 | -1 | -12 | / | 62*
CC(=O)Oc1ccc([C@@H]2COc3c(ccc4c3C=CC(C)(C)O4)C2)c(OC(C)=O)c1 | -67 | 17 | -2 | -3 | -6 | 0
O=C(NC(=S)Nc1cccc([N+](=O)[O-])c1)c1ccco1 | -32 | 17 | / | 1 | / | -9
C[C@H]1[C@H](C)CC[C@]2(C)CC[C@]3(C)C(=CC(=O)C4[C@@]5(C)CC[C@H](O)C(C)(C)C5CC[C@]43C)[C@H]12 (stereo not given in full) | -2 | 27 | 5 | / | 98* | /
Clc1ccccc1N1CCN(Cc2c[nH]c3ccccc23)CC1 | 15 | 23 | 50 | 27 | 15 | 74*
O=C(NCCN1C(=O)S/C(=C/c2ccccc2)C1=O)C1CC(=O)N(Cc2ccccc2)C1 (stereo not given) | 2 | 9 | -4 | / | -18 | /
O=c1cc(C(F)(F)F)[nH]c2ccc(OC(F)(F)F)cc12 | 28 | 7 | / | 11 | 45 | -3
Cc1c(CCOC(=O)C23CC4CC(CC(C)(C4)C2)C3)sc[n+]1Cc1ccccc1 | 46 | 23 | 34 | 101* | 31 | ?
CCC(C(=O)NCC1CCCO1)N(C(=O)c1snc(C(N)=O)c1N)c1ccc(Cl)cc1 (stereo not given) | 11 | -4 | -2 | 23 | 0 | 0
CC1=NN(c2ccc(C)cc2)C(=O)/C1=C\C=C\c1ccccc1 | 42 | 15 | 9 | 5 | 78* | -9
COc1ccc(/C=N/NC(=S)Nc2ccccc2[N+](=O)[O-])cc1O | / | / | -2 | 9 | 89* | 0
CCOC(=O)c1cnc(-n2cc(C)cn2)nc1Nc1ccccc1OCC | 34 | 1 | 15 | 99* | 11 | 31
Cc1cc(NC(=O)C2CC(=O)N(c3ccccc3C)C2)no1 (stereo not given) | -3 | 13 | 3 | -4 | -9 | -17
CC(C)C[C@@]12C(=O)N(c3cccc(F)c3)C(=O)N1[C@H](c1ccc(Cl)cc1)[C@@H]1C(=O)N(C3CCCCC3)C(=O)[C@@H]12 | 20 | 7 | 11 | -5 | 6 | 18
